Data set [1] can be described thus: Lipophilicity, log D of the compound at pH 6.4. The class given is physicochemical. Particulars: buffer.
Data set [2] can be described thus: Oral bioavailability in dog. In kind it is ADME, organism-based, Canis lupus familiaris. Conditions: in vivo. The gist of the method:
(§1)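 Pharmacokinetics were run in male Han Wistar rat and Beagle dog, dosed intravenously and orally. Plasma clearance, steady-state volume of distribution, half-life and oral bioavailability were derived from the plasma profiles. Rat plasma samples were deconjugated before analysis.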

Data set [3] relates to Cavia porcellus. The data set is described as follows: Bronchodilatory activity against histamine-induced bronchospasm in guinea pig assessed as time taken for 50% recovery of bronchospasm at EC90 administered via nebulizer. The class given is functional. The essentials: (§2)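 In vivo guinea pig model with histamine-induced bronchospasm, measured in a plethysmograph chamber. Compound was given as a nebulised solution in dimethyl acetamide-saline vehicle. Potency is expressed as the EC90 nebuliser concentration.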

The subject of the next data set is Liver microsomes. The data set is described as follows: Metabolic stability in human liver microsomes assessed as compound turn over ratio relative to verapamil. In kind it is ADME, Microsome.
Data set [4] deals with Beta-2 adrenergic receptor (Homo sapiens, UniProt P07550). The data set is described as follows: Agonist activity at human beta2 receptor expressed in CHO cells assessed as cAMP accumulation. In kind it is functional, cell-based. On the technique in general: Cyclic AMP is a second messenger, typically raised through Gs and lowered through Gi signalling.
Data set [5] has as its target Beta-3 adrenergic receptor (Homo sapiens, UniProt P13945). The data set can be described thus: Agonist activity at human beta3 receptor expressed in CHO cells assessed as cAMP accumulation. In kind it is functional, cell-based.
For data set [6], the target named is Beta-1 adrenergic receptor (Homo sapiens, UniProt P08588). The data set is described as follows: Agonist activity at human beta1 receptor expressed in CHO cells assessed as cAMP accumulation. In kind it is functional, cell-based.
For data set [7], the target named is Beta-2 adrenergic receptor (Cavia porcellus, UniProt Q8K4Z4). The data set is described as follows: Agonist activity at beta2 adrenergic receptor in guinea pig tracheal strip assessed as inhibition of electrically-induced bronchocontractile response. In kind it is functional, tissue-based, Trachea.
The species entered for data set [8] is Cavia porcellus. The data set is described as follows: Bronchodilatory activity against electrically-stimulated contraction in guinea pig trachea assessed as onset time for bronchorelaxation activity. In kind it is functional. The gist of the method:
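Isolated guinea pig trachea strips were superfused and contracted electrically. Agonist was perfused until maximal relaxation was reached. Onset was taken as the time for an EC50 concentration to reach 50% of maximal relaxant effect. Minimum n = 2.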

Data set [9] is described as follows: Volume of distribution at steady state in Beagle dog at 0.05 mg/kg, iv. Conditions: in vivo, read-out: Vdss.
A short description of data set [10]: Half life in Han Wistar rat at 0.25 mg/kg, iv. The class given is ADME, organism-based. More on the design: dose 0.25 mg/kg, route intravenous. Conditions: in vivo. The gist of the method:
as §1

Data set [11] is described as follows: Oral bioavailability in Beagle dog at 0.25 mg/kg. Particulars: in vivo.
The subject of a further data set is Canis familiaris. The data set is described as follows: Liver blood flow in Beagle dog at 0.05 mg/kg, iv. Conditions: in vivo.
Data set [12] can be described thus: Oral bioavailability in Han Wistar rat at 2 mg/kg. In kind it is ADME, organism-based. Conditions: in vivo. The essentials: as §1
The species entered for data set [13] is Cavia porcellus. The data set can be described thus: Bronchodilatory activity against histamine-induced bronchospasm in the guinea pig. The class given is functional. The gist of the method:
as §2

A short description of data set [14]: AUC in Han Wistar rat at 2 mg/kg, po. More on the design: dose 2 mg/kg, route oral. Conditions: plasma. The class given is ADME, organism-based. The essentials:
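Oral absorption in rat was measured as AUC using a deconjugated HPV model.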

Data set [15] is described as follows: Plasma clearance in Beagle dog at 0.05 mg/kg, iv.
Data set [16] is described as follows: Volume of distribution at steady state in Han Wistar rat at 0.25 mg/kg, iv. The class given is ADME, organism-based. More on the design: dose 0.25 mg/kg, route intravenous. Particulars: in vivo, read-out: Vdss. The gist of the method: as §1
Data set [17] in a line: Plasma clearance in Han Wistar rat at 0.25 mg/kg, iv. In kind it is ADME, organism-based. More on the design: dose 0.25 mg/kg, route intravenous. The essentials: as §1
In a further data set the test system is Rattus norvegicus. The data set can be described thus: Liver blood flow in Han Wistar rat at 0.25 mg/kg, iv. The class given is ADME, organism-based. More on the design: dose 0.25 mg/kg, route intravenous. Particulars: in vivo.
Data set [18] is described as follows: Half life in Beagle dog at 0.05 mg/kg, iv. Conditions: in vivo.
In data set [19] the test system is Cavia porcellus. The data set can be described thus: Bronchodilatory activity against histamine-induced bronchospasm in guinea pig assessed as time taken for 50% recovery of bronchospasm at 10 times EC90 administered via nebulizer. In kind it is functional. The essentials:
as §2

Chain of Beta-1 adrenergic receptor (P08588 whole entry): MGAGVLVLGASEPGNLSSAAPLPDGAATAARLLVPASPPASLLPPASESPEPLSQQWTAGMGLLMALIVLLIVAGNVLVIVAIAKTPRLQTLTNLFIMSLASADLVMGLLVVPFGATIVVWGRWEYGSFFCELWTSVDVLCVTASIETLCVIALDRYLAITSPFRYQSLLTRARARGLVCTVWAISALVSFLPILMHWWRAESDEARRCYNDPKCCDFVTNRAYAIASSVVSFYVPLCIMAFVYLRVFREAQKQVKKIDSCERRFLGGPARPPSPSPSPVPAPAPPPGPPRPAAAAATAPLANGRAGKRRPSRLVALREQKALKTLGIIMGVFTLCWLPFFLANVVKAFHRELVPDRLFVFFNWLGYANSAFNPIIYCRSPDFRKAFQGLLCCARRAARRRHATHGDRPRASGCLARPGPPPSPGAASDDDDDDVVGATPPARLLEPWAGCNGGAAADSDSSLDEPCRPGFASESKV
Chain of Beta-2 adrenergic receptor (Cavia porcellus, UniProt Q8K4Z4) (Q8K4Z4 whole entry): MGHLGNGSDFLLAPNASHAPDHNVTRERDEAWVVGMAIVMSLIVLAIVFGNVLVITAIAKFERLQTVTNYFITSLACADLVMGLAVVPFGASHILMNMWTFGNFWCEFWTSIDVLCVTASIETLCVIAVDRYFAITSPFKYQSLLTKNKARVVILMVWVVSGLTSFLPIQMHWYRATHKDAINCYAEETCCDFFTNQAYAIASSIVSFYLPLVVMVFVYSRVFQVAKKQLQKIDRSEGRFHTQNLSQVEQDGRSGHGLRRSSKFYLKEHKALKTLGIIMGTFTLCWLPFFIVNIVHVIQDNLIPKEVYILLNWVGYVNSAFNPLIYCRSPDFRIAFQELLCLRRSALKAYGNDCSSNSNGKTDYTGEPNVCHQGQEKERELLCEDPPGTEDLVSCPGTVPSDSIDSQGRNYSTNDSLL
Chain of Beta-3 adrenergic receptor (P13945 whole entry): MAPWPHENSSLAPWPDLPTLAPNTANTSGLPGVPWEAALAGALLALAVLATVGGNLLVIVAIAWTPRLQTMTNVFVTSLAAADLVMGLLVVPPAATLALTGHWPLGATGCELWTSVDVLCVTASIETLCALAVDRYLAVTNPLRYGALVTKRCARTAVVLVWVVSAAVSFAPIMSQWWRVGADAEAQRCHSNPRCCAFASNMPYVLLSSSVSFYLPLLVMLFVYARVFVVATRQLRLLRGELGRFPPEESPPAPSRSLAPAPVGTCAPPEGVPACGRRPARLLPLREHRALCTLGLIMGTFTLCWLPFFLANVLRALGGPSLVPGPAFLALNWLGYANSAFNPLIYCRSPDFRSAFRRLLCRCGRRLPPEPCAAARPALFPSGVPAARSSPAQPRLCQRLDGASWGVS
Chain of Beta-2 adrenergic receptor (Homo sapiens, UniProt P07550) (P07550 whole entry): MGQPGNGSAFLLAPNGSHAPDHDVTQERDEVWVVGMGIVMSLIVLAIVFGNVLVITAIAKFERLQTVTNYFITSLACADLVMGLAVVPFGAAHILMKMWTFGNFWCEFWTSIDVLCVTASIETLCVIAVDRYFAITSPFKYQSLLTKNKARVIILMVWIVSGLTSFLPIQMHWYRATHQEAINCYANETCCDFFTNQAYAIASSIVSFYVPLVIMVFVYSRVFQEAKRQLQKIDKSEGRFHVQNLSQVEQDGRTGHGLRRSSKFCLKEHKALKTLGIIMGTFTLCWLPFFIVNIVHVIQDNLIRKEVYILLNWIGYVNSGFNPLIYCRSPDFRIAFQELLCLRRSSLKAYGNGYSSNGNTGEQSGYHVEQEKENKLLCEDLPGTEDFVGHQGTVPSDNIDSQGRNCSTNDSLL

Take `OCc1cc(C(O)CNCCCCCCOCCCCc2ccccc2)ccc1O` (configuration not stated) [SALMETEROL]: in data set [1], the logD (as a rule, the decadic logarithm of the distribution of all forms, ionised or not, between an organic phase and buffer at a given pH) stood at 1.06. In addition, in data set [2], the bioavailability (as a rule, the share of a dose that reaches the circulation, judged against a reference dose that is usually intravenous) amounted to 66%. Besides, the Time in the data set with Cavia porcellus [3] turned out to be 8 h.
`CC(=O)O.NC(=O)Nc1cc(CCCCOCCCCCCNC[C@H](O)c2ccc(O)c(CO)c2)cc(C(F)(F)F)c1`: the “fold change (FC)” value in the data set on Liver microsomes is on record as 1.34. For the same molecule, the figures for the EC50 in data set [4], in data set [5] and in [6] were 1 nM, 25.1 nM and 50.1 nM, respectively.
The corresponding values for `CC(=O)O.CCNC(=O)NCc1cccc(CCCCOCCCCCCNC[C@H](O)c2ccc(O)c(CO)c2)c1` are 0.72, 0.631 nM, 31.6 nM and 31.6 nM.
Turning to `CC(=O)O.NC(=O)NCc1cccc(CCCCOCCCCCCNC[C@H](O)c2ccc(O)c(CO)c2)c1`, the “fold change (FC)” value in the data set with Liver microsomes is 1.64. For the same molecule, the results for the EC50 in data set [4], in [5] and in [6] were 0.501 nM, 15.8 nM and 7.94 nM, respectively.
Consider `NC(=O)CNC(=O)Nc1cccc(CCCCOCCCCCCNC[C@H](O)c2ccc(O)c(CO)c2)c1.O=CO`, for which the EC50 (commonly the concentration giving half of the maximal effect) in [4] is 0.251 nM; in data set [5] it was 100 nM; in data set [7], 0.251 nM; in data set [6] it was 31.6 nM. In [1], this molecule returned a logD of -0.78. The Time in the data set filed under Cavia porcellus [8] is recorded as 9 min.
Consider `CC(=O)O.CCNC(=O)Nc1ccc(CCCCOCCCCCCNC[C@H](O)c2ccc(O)c(CO)c2)cc1`, for which, in the data set with Liver microsomes, the “fold change (FC)” value came to 1.37. Also, the values for the EC50 in [4], in data set [5] and in data set [6] were 0.501 nM, 12.6 nM and 31.6 nM, respectively.
With `O=C(CNC(=O)Nc1cccc(CCCCOCCCCCCNC[C@H](O)c2ccc(O)c(CO)c2)c1)NC1CCCC1`, the EC50 in data set [4] was 0.316 nM; in data set [5] it was 12.6 nM; in data set [6], 10 nM.
`CC(=O)O.NC(=O)Nc1cccc(CCCCOCCCCCCNC[C@H](O)c2ccc(O)c(CO)c2)c1`: the “fold change (FC)” value in the data set with Liver microsomes was determined as 0.97. Further, the EC50 in data set [4] was 0.794 nM; in [5], 7.94 nM; in [7] it was 2.51 nM; in data set [6] it was 63.1 nM. The molecule further showed a logD in data set [1] of -0.28. Besides, in the data set filed under Cavia porcellus [8], the Time is on record as 13.5 min.
`CC(=O)O.Cc1cc(CCCCOCCCCCCNC[C@H](O)c2ccc(O)c(CO)c2)cc(NC(N)=O)c1`: the Vd in data set [9] came to 0.55 L/kg; in [16] it was 2 L/kg. In addition, the values for the half-life in [10] and in data set [18] were 54 min and 60 min, respectively. In addition, the “fold change (FC)” value in the data set with Liver microsomes came to 1.17. Further, the bioavailability in [11] was 6%; in data set [12] it was below 5%. The results for the QH in the data set on Canis familiaris and in the data set with Rattus norvegicus were below 67% and 100%, respectively. The EC50 in [4] is 0.158 nM; in [5], 39.8 nM; in data set [7] it was 1.58 nM; in data set [6], 39.8 nM. The molecule also registered a logD in [1] of 0.2. Moreover, the EC90 (in general, the point of the concentration-response curve where the effect stands at 90%) in the data set listed under Cavia porcellus [13] was determined as 10000 nM. Also, the AUC – broadly, concentration integrated over time – in data set [14] was 80.2 ng·h/mL. The clearance (commonly the rate of elimination divided by the concentration) came out at 6 mL/min/kg in data set [15] and 83 mL/min/kg in [17]. The results for the Time in the data set listed under Cavia porcellus [8], in the data set on Cavia porcellus [3] and in the data set on Cavia porcellus [19] were 10 min, 7 h and 18 h, respectively.
For `CC(=O)O.O=C(Nc1cccc(CCCCOCCCCCCNC[C@H](O)c2ccc(O)c(CO)c2)c1)NC1CCCCC1`, in the data set on Liver microsomes, the “fold change (FC)” value is reported as 2.18. Further, the concentration giving a half-maximal response (EC50) was 1 nM in [4], 2.51 nM in [5] and 7.94 nM in [6].
`CC(=O)O.CCNC(=O)Nc1cccc(CCCCOCCCCCCNC[C@H](O)c2ccc(O)c(CO)c2)c1`: the “fold change (FC)” value with Liver microsomes is 0.81. Also, the half-maximal effective concentration (EC50) is 1 nM in data set [4], 158 nM in [5], 1.26 nM in data set [7] and 31.6 nM in data set [6]. In data set [1], this molecule came in with a logD of 0.5. For the same molecule, in the data set filed under Cavia porcellus [8], the Time was 15 min.

The values above are taken from ChEMBL document CHEMBL1833832, “The discovery of long-acting saligenin β₂ adrenergic receptor agonists incorporating a urea group” (Bioorg Med Chem, 2011).
